From ChEMBL document CHEMBL4411315, “Discovery of Novel Dual Histone Deacetylase and Mammalian Target of Rapamycin Target Inhibitors as a Promising Strategy for Cancer Therapy” (J Med Chem, 2019)

Columns and labels:
[1] = system: HCT-116; experiment: Antiproliferative activity against human HCT116 cells after 72 hrs by MTT assay; assay type: functional, cell-based; conditions: HCT-116, 72 h
[2] = system: Raji; experiment: Antiproliferative activity against human Raji cells after 72 hrs by MTT assay; assay type: functional, cell-based
How it was run: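 Log-phase cells were plated at 10000-15000 per well and exposed to serial concentrations after 24 h for 72 h. Read-out was MTT for 1-3 h, then 20% SDS overnight and absorbance at 570 nm. IC50 was calculated from growth versus untreated control, as mean ± SEM of at least three independent experiments.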

[3] = system: MM1.S; experiment: Antiproliferative activity against human MM1S cells after 72 hrs by MTT assay; assay type: functional, cell-based
[4] = biological target: T1, Serine/threonine-protein kinase mTOR (Homo sapiens, UniProt P42345); experiment: Inhibition of recombinant N-terminal FLAG-tagged human mTOR (1362 to end residues) using ULight-4E-BP1 (Thr37/46) peptide as substrate after 1 hr by fluorescence assay
How it was run: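 mTOR enzyme, ATP, compound and ULight-4E-BP1 (Thr37/46) peptide in kinase buffer were incubated 1 h at room temperature. EDTA quench plus Eu-anti-phospho-4E-BP1 antibody was added and equilibrated 1 h. TR-FRET was read at excitation 320 or 340 nm and emission 665 nm. Curves were fitted, and values are means of at least two experiments.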

[5] = system: MV4-11; experiment: Antiproliferative activity against human MV4-11 cells after 72 hrs by MTT assay; assay type: functional, cell-based; conditions: MV4-11, 72 h
[6] = system: OCI-AML2; experiment: Antiproliferative activity against human OCI-AML2 cells after 72 hrs by MTT assay; assay type: functional, cell-based; conditions: OCI-AML2, 72 h
[7] = system: OCI-AML-3; experiment: Antiproliferative activity against human OCI-AML3 cells after 72 hrs by MTT assay; assay type: functional, cell-based; conditions: OCI-AML-3, 72 h
[8] = biological target: T2, PI3-kinase p110-alpha/p85-alpha (Homo sapiens) (UniProt P27986+P42336); experiment: Inhibition of recombinant human full length N-terminal His-tagged/untagged p110alpha/p85alpha expressed in baculovirus expression system at 1000 nM using PIP2 as substrate after 1 hr by Kinase-Glo reagent-based assay relative to control
How it was run: (§1)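 PI3Kα (p110α/p85α) incubated with PIP2 substrate and ATP in kinase buffer for 1 h at room temperature. Kinase-Glo reagent was then added for 15 min before luminescence read-out. Inhibition rate at 100 or 1000 nM is the mean of at least two experiments.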

[9] = biological target: T2, PI3-kinase p110-alpha/p85-alpha (Homo sapiens); experiment: Inhibition of recombinant human full length N-terminal His-tagged/untagged p110alpha/p85alpha expressed in baculovirus expression system at 100 nM using PIP2 as substrate after 1 hr by Kinase-Glo reagent-based assay relative to control; how it was run: as §1
[10] = system: MCF7; experiment: Antiproliferative activity against human MCF7 cells after 72 hrs by MTT assay; assay type: functional, cell-based; conditions: MCF7, 72 h
[11] = biological target: T2, PI3-kinase p110-alpha/p85-alpha (Homo sapiens); experiment: Inhibition of recombinant human full length N-terminal His-tagged/untagged p110alpha/p85alpha expressed in baculovirus expression system at 500 nM using PIP2 as substrate after 1 hr by Kinase-Glo reagent-based assay relative to control
[12] = biological target: T1, Serine/threonine-protein kinase mTOR; experiment: Inhibition of recombinant N-terminal FLAG-tagged human mTOR (1362 to end residues) at 500 nM using ULight-4E-BP1 (Thr37/46) peptide as substrate after 1 hr by fluorescence assay relative to control
[13] = biological target: Histone deacetylase 1 (Homo sapiens, UniProt Q13547); experiment: Inhibition of recombinant full length HDAC1 (unknown origin) using Ac-peptide-AMC as substrate preincubated for 15 mins followed by substrate addition and measured after 1 hr by fluorescence assay
[14] = biological target: Histone deacetylase 2 (Homo sapiens, UniProt Q92769); experiment: Inhibition of recombinant full length human HDAC2 expressed in baculovirus expression system using Ac-peptide-AMC as substrate preincubated for 15 mins followed by substrate addition and measured after 1 hr by fluorescence assay
[15] = biological target: Histone deacetylase 3 (Homo sapiens, UniProt O15379); experiment: Inhibition of recombinant full length HDAC3 (unknown origin) using Ac-peptide-AMC as substrate preincubated for 15 mins followed by substrate addition and measured after 1 hr by fluorescence assay
[16] = biological target: Histone deacetylase 8 (Homo sapiens, UniProt Q9BY41); experiment: Inhibition of recombinant full length C-terminal His-tagged human HDAC8 expressed in baculovirus expression system using Ac-peptide-AMC as substrate preincubated for 15 mins followed by substrate addition and measured after 1 hr by fluorescence assay
[17] = biological target: Protein deacetylase HDAC6 (Homo sapiens, UniProt Q9UBN7); experiment: Inhibition of recombinant full length HDAC6 (unknown origin) using Ac-peptide-AMC as substrate preincubated for 15 mins followed by substrate addition and measured after 1 hr by fluorescence assay
[18] = biological target: Polyamine deacetylase HDAC10 (Homo sapiens, UniProt Q969S8); experiment: Inhibition of recombinant full length N-terminal FLAG-tagged human HDAC10 expressed in baculovirus infected sf9 cells using Ac-peptide-AMC as substrate preincubated for 15 mins followed by substrate addition and measured after 1 hr by fluorescence assay
Polyamine deacetylase HDAC10, sequence (Q969S8 whole entry): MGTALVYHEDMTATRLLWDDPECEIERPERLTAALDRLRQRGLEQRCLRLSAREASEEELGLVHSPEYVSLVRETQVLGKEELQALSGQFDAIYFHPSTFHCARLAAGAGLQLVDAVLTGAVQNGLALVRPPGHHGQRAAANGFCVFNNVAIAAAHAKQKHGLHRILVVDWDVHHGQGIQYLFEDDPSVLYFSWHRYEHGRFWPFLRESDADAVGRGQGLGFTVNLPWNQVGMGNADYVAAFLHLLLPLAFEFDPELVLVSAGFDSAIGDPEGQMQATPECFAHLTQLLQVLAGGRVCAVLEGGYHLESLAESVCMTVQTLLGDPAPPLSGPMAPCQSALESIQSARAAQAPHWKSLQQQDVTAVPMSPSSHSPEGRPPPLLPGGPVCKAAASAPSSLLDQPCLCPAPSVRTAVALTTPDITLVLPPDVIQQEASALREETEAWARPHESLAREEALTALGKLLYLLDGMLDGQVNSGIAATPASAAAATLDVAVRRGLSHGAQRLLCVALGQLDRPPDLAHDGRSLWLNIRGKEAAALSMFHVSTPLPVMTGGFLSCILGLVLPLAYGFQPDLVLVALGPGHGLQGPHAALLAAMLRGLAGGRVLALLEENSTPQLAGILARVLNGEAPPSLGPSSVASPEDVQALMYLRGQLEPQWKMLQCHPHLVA

Protein deacetylase HDAC6, sequence (Q9UBN7 whole entry): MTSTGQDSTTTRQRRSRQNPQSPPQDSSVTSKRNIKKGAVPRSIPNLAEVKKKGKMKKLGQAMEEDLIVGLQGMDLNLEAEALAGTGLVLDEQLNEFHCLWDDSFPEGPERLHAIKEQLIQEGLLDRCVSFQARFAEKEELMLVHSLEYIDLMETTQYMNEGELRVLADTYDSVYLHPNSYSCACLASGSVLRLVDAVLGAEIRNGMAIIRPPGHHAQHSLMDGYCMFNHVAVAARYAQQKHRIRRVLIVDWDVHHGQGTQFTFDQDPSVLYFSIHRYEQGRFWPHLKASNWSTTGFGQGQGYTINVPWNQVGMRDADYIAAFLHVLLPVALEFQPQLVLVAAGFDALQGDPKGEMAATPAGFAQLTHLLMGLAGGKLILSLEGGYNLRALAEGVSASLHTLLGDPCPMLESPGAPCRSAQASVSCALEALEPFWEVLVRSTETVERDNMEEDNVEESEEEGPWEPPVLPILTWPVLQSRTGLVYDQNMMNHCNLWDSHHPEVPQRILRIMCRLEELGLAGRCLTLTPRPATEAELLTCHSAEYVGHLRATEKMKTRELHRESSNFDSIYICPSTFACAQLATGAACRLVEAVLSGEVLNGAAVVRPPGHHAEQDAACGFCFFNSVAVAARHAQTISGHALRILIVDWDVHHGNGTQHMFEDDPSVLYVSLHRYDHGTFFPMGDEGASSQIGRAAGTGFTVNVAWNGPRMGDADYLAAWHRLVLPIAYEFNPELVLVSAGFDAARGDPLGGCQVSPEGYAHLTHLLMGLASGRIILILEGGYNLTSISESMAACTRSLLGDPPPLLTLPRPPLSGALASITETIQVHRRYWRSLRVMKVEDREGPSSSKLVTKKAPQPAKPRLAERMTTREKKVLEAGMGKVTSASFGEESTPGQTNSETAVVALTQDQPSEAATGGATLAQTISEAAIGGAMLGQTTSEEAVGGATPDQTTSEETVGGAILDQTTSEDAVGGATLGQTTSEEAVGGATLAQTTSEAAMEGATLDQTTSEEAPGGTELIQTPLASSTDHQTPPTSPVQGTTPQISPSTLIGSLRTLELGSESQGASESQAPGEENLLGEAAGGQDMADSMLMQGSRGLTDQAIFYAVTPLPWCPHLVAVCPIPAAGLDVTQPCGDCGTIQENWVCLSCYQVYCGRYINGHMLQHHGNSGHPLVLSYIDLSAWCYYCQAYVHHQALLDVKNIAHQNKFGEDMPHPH
Histone deacetylase 1, sequence (Q13547 whole entry): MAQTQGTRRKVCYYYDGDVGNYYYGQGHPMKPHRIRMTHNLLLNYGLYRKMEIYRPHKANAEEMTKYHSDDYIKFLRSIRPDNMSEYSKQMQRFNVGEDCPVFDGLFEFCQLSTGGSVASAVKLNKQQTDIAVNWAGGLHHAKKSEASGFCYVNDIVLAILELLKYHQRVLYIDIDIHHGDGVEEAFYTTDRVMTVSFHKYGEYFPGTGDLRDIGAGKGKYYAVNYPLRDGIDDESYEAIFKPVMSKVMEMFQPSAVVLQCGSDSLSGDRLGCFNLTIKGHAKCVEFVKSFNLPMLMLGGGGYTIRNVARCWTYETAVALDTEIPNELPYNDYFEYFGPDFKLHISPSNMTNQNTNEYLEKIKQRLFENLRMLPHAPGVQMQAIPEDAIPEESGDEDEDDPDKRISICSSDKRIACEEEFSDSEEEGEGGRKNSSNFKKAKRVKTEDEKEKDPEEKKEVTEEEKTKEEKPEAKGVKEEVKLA
Histone deacetylase 3, sequence (O15379 whole entry): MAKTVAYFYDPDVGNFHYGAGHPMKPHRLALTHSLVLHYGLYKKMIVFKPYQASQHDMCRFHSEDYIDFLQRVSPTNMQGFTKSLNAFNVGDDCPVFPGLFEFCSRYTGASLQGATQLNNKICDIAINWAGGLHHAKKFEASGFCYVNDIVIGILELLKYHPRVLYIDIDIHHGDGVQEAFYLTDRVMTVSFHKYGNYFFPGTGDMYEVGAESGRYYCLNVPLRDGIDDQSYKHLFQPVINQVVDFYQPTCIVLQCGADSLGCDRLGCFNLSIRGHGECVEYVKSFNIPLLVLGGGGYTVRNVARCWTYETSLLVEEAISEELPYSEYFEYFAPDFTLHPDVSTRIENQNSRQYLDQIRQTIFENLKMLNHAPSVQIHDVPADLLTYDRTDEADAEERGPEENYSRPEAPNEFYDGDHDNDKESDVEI
Histone deacetylase 8, sequence (Q9BY41 whole entry): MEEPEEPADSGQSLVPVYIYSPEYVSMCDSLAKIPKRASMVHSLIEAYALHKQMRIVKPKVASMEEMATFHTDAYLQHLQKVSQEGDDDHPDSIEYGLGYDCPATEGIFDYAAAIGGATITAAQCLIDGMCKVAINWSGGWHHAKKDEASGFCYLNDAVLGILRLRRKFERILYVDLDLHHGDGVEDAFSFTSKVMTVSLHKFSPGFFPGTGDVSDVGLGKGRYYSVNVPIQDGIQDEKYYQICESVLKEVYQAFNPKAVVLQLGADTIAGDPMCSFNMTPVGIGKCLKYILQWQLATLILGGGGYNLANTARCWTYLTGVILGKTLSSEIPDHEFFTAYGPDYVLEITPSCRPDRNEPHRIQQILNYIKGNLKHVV
Histone deacetylase 2, sequence (Q92769 whole entry): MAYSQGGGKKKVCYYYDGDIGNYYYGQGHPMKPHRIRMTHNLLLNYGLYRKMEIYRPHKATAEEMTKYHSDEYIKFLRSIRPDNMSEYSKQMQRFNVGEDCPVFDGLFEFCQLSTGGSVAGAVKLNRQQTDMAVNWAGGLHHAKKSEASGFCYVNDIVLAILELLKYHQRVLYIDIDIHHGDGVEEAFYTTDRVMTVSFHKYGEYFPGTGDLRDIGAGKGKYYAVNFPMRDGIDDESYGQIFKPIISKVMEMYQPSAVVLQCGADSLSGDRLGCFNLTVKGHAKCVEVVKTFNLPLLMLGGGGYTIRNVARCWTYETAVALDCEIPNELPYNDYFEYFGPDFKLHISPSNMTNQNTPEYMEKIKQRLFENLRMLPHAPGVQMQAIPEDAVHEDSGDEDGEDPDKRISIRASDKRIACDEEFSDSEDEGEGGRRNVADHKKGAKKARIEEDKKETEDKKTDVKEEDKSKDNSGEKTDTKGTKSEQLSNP

Structure (SMILES): CN1CCN(C(=O)Nc2ccc(-c3nc(N4CCOCC4)c4cnn(CCCCCCC(=O)NO)c4n3)cc2)CC1
- IC50 [1]: 83.5 nM
- IC50 [2]: 70.4 nM
- IC50 [3]: 62.2 nM
- IC50 [4]: 3.4 nM
- IC50 [5]: 7.01 nM
- IC50 [6]: 8.55 nM
- IC50 [7]: 35.3 nM
- inhibition [8]: 98.1%
- inhibition [9]: 52.7%

Structure (SMILES): Nc1ccc(-c2nc(N3CCOCC3)c3cnn(CCCCCCC(=O)NO)c3n2)cc1
- IC50 [1]: 7.1 nM
- IC50 [2]: 7.1 nM
- IC50 [10]: 63.7 nM
- IC50 [3]: 18.9 nM
- inhibition [11]: 16%
- inhibition [12]: 95%
- IC50 [13]: 0.21 nM
- IC50 [14]: 1.6 nM
- IC50 [15]: 4.21 nM
- IC50 [16]: 35.7 nM
- IC50 [17]: 2.43 nM
- IC50 [18]: 1.43 nM
- IC50 [4]: 40 nM
